Source: PubChem (Johns Hopkins Ion Channel Center)
Only some compounds are listed: those with a hit (about 2.3% of all), similar ones and a draw of the others.
TRPC4 potent: positive allosteric modulators of TRPC4, primary screen, cell-based, mouse TRPC4beta, HEK293 mu-opioid, Fluo-4 calcium; Short transient receptor potential channel 4 (Mus musculus), Q9QUQ5; DAMGO EC20, Fluo-4 Ca2+ flux; hits give high values; B-score at 10 µM; 310,000 tested, 0.42% active; AID 2227, 2009;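 active = B-score of calcium response area above 5 SD of library B-scores, with initial fluorescence ratio within 5 SD of library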;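 also: B-score of integrated fluorescence ratio over time as area under calcium response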
Target sequence (Q9QUQ5 whole entry, looked up): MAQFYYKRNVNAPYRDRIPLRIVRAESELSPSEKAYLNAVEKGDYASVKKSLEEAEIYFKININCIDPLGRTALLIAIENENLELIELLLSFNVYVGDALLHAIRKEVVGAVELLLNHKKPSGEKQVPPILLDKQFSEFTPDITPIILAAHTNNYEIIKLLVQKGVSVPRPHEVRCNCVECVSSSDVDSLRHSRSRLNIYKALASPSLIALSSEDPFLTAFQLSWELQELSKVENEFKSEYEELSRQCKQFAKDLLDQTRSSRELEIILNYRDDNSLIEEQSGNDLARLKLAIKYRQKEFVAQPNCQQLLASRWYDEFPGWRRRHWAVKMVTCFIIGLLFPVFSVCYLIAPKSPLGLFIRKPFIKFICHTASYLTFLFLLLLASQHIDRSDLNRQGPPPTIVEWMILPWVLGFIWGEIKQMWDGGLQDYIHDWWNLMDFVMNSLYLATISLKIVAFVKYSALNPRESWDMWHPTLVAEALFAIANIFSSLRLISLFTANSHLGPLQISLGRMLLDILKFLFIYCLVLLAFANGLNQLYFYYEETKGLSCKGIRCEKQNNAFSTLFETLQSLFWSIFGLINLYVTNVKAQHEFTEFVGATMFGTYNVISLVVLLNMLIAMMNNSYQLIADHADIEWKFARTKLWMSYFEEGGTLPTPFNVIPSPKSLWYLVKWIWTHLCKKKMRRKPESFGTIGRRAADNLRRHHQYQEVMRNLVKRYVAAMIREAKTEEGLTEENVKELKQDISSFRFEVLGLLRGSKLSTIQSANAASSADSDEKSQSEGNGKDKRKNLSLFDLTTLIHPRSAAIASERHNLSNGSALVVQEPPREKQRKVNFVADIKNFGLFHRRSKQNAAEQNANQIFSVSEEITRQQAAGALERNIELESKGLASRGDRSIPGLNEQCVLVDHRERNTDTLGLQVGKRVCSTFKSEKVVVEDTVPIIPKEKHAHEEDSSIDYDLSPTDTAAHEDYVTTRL
TRPC4 inh: inhibitors of mouse TRPC4 channel, primary screen, Fluo4 calcium, HEK293 TRPC4beta/mu-opioid cells. Short transient receptor potential channel 4 (Mus musculus), Q9QUQ5. DAMGO-evoked Fluo4 calcium flux; hits give low values. B-score at 10 µM. 300,000 tested, 0.39% active. AID 2247, 2010;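 active = B-score over 3 SD under the library average, no early fluorescence shift, positive overall ratio signal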
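material = TRPC4beta/mu-opioid receptor HEK293 cell line | probe or stimulus = sequential submaximal and maximal DAMGO stimulation | compound dosing = one concentration per compound | measured by = Fluo4 Ca2+ flux fluorescence | evaluation = integrated fluorescence ratio relative to baseline, converted to per-well B score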
TRPC6 inhibitor: mouse TRPC6 channel inhibitors, primary screen, cell-based, HEK293, membrane potential dye; Short transient receptor potential channel 6 (Mus musculus), Q61143; ACh-evoked depolarization; hits give low values; B-score at 10 µM; 310,000 tested, 1.1% active; AID 2553, 2010;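 active = B-score under library mean minus 3 SD, initial fluorescence not abnormally high, positive integrated signal ratio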;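 also: B-score derived from integrated fluorescence ratio over the kinetic read; more negative B-score means stronger inhibition of depolarization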
TRPC4 act: activators of mouse TRPC4 channel, primary screen, Fluo4 calcium, HEK293 TRPC4beta/mu-opioid cells; AID 2237, 2010; Short transient receptor potential channel 4 (Mus musculus), Q9QUQ5; B-score at 10 µM; 310,000 tested, 0.49% active; Fluo4 calcium fluorescence; hits give high values;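 active = B-score above 5 SD of library B-scores, and initial fluorescence ratio not above library mean plus 5 SD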;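 also: positive B-score marks a calcium rise read as TRPC4 activation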
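System: HEK293 cells stably co-expressing mouse TRPC4beta and mu-opioid receptor; Schedule: Fluo4 dye loading 45 min at room temperature, 110 s recording; Detection: Fluo4 fluorescence, kinetic; Evaluation: B-scored integrated calcium fluorescence ratio; Controls: buffer (low) and maximal DAMGO (high).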
TRPC6 activator: mouse TRPC6 channel activators, primary screen, cell-based, HEK293, membrane potential dye; Short transient receptor potential channel 6 (Mus musculus), Q61143; 310,000 tested, 0.13% active; HEK293-TRPC6 membrane potential dye fluorescence; hits give high values; B-score at 10 µM;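 active = B-score of the integrated fluorescence ratio above library mean plus 3 SD, and starting fluorescence ratio within library mean plus 5 SD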;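 also: higher score means more depolarization so channel activation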
TRPC4 spec 2: mouse TRPC4 off-target activity of TRPC6 inhibitors, second screen; inhibition, % at 10 µM; 920 tested, 42% active; AID 2776; HEK293 TRPC4/MOR, membrane potential dye fluorescence; channel activated by saturating DAMGO dose; shares compounds with TRPC6 inhibitor;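 active = compounds whose fluorescence signal differed from control wells by over 3 SD, either direction, in both duplicate plates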
TRPC4 spec: mouse TRPC4 modulation by TRPC6 hits, confirmation, selectivity assay for TRPC6 inhibitor project, cell-based, HEK293 TRPC4/mu-opioid, membrane potential dye; shares compounds with TRPC6 inhibitor; membrane potential fluorescence; activity change, negative = inhibition, % at 10 µM; 920 tested, 61% active;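 active = rise or fall in signal beyond 3 SD of buffer-only wells in both replicate plates, either sign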;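 also: integrated kinetic ratio of fluorescence range over baseline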
HEK293 MPD ctr 2-1: nonspecific membrane potential effects, parental HEK293, confirmation, counter-screen for TRPC6 inhibitor project, cell-based, second counter screen. signal change vs control, % at 10 µM. 920 tested, 31% active. parental HEK293 membrane potential dye fluorescence; maximal acetylcholine challenge after compound addition. shares compounds with TRPC6 inhibitor;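 active = membrane potential signal moving either way by over 3 SD of the maximum-effect control, in both duplicate plates, meaning non-specific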
HEK293 MPD ctr-1: membrane potential modulation in parental HEK293, confirmation, counter-screen for TRPC6 inhibitor project, cell-based. AID 2780, 2010. 920 tested, 60% active. membrane potential signal change, % at 10 µM. shares compounds with TRPC6 inhibitor. parental HEK293 membrane potential dye fluorescence;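 active = membrane potential signal shifting up or down by more than 3 SD of buffer-only wells, on both duplicate plates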
HEK293 MPD ctr-2: parental HEK293 membrane potential modulation, confirmation, counter-screen for TRPC6 modulator project, cell-based; 2,400 tested, 51% active; shares compounds with TRPC6 inhibitor; membrane potential dye fluorescence; membrane potential signal change, % at 10 µM;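 active = membrane potential signal moves up or down beyond 5 SD from buffer-only wells, on both duplicate plates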
HEK293 MPD ctr 2-2: second check of TRPC6 modulator effects in parental HEK293 cells. shares compounds with TRPC6 inhibitor. membrane potential dye fluorescence; after compound, maximal acetylcholine stimulation. inhibition, % at 10 µM. 2,400 tested, 14% active;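 active = membrane potential signal drops by more than 5 SD from the mean control signal, in both duplicate plates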;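 also: plate controls were acetylcholine ECmax control wells for no effect and buffer only wells for full effect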
TRPC4/MOR mod: TRPC4 modulation by TRPC6 hit compounds, confirmation, selectivity assay for TRPC6 modulator project, cell-based, HEK293 TRPC4/mu-opioid, membrane potential dye, mouse. shares compounds with TRPC6 inhibitor. membrane potential fluorescence. percent change from control (negative = decrease, positive = increase), % at 10 µM. 2,400 tested, 69% active;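 active = membrane potential signal moved up or down beyond 5 SD of buffer control wells, in both duplicate plates, actives on both sides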;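 also: plate controls were assay buffer wells for no effect and DAMGO maximal-effect wells for full effect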
TRPC4/MOR inh 2: second selectivity test of TRPC6 modulators against mouse TRPC4; shares compounds with TRPC6 inhibitor; HEK293 TRPC4/mu-opioid, membrane potential dye fluorescence; stimulated with maximal-effect DAMGO; inhibition, % at 10 µM; 2,400 tested, 55% active; AID 488928;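 active = drop in membrane potential signal beyond 5 SD of the control wells in both duplicate plates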;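 also: TRPC4 counter screen for TRPC6 hits run under conditions tuned for TRPC6 not TRPC4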
TRPC6 inh conf: mouse TRPC6 channel inhibitors, confirmation, HEK293 cells, membrane potential dye, duplicate | 3,300 tested, 43% active | AID 488960, 2010 | ACh-evoked depolarization | inhibition, % at 10 µM | shares compounds with TRPC6 inhibitor;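 active = fluorescence ratio falls more than 5 SD below the full-stimulation control mean, in both duplicate runs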;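 also: integrated fluorescence ratio of peak minus minimum over baseline after agonist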
TRPC6 act confirm: mouse TRPC6 channel activators, confirmation, HEK293 cells, membrane potential dye, duplicate; shares compounds with TRPC6 inhibitor; HEK293-TRPC6 membrane potential dye fluorescence, FDSS; activation, % at 10 µM; 2,800 tested, 11% active; AID 488961, 2010;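 active = ratio signal rise beyond 5 SD above unstimulated control wells' mean, seen in both duplicate runs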;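 also: plate controls were buffer EC0 wells for no effect and acetylcholine ECmax response for full effect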
* = called active by the depositor; i = inactive; . = no result shown; + = active, no number.

SMILES | TRPC4 potent | TRPC4 inh | TRPC6 inhibitor | TRPC4 act | TRPC6 activator | HEK293 MPD ctr-2 | HEK293 MPD ctr 2-2 | TRPC4/MOR mod | TRPC4/MOR inh 2 | TRPC6 inh conf | TRPC6 act confirm | others
COc1cccc(N2CCN(C3CCCC(C)C3)CC2)c1 (stereo unspecified) | i | i | -5.8* | i | i | 184%* | i | 38%* | 48%* | i | .
CN1CCCC1CCNc1ccc2c(=O)c3ccccc3oc2c1 (stereo unspecified) | i | i | -9.5* | i | i | . | . | . | . | i | i | TRPC4 spec 2=74%*;TRPC4 spec=-10%*;HEK293 MPD ctr 2-1=i;HEK293 MPD ctr-1=i
COc1ccc(NC(=S)NNC(=O)Cn2nc(C(F)F)cc2C(F)F)cc1 | i | i | i | i | i | . | . | . | . | . | .
COc1ccc(N2CCN(C(=O)c3ccccc3F)CC2)c([N+](=O)[O-])c1 | i | i | i | i | i | . | . | . | . | . | .
CCOC(=O)c1c(NC(=O)COC(=O)CCOc2ccc(C)cc2)sc(C(=O)N(C)C)c1C | i | i | i | i | 14* | 480%* | i | 44%* | 66%* | i | i
c1ccc(-c2csc3ncnc(NCCN4CCOCC4)c23)cc1 | i | i | i | i | i | . | . | . | . | . | .
c1cncc(CNc2nc(-c3cccnc3)nc3ccccc23)c1 | i | i | i | i | i | . | . | . | . | . | .
CN1CCN(/N=C/c2nc(-c3ccc(Cl)cc3)n3ccccc23)CC1 | i | i | -5.3* | i | i | -164%* | i | -36%* | 40%* | i | i
CCOC(=O)N1CCN(C(=O)c2cc3cc(F)ccc3[nH]2)CC1 | i | i | i | i | i | . | . | . | . | . | .
S=C(NCCCN1CCOCC1)Nc1ccc(Cl)cc1Cl | i | i | -5.3* | i | i | i | i | i | i | i | i
COc1ccc(S(=O)(=O)Nc2ccc(N3CCOCC3)nc2)cc1 | i | i | -5* | i | i | i | i | i | i | i | i
N#Cc1cnn(Cc2ccccc2)c1N | i | i | -6.2* | i | i | i | i | i | i | i | i
CCOC(=O)c1sc2ncnc(N3CCN(C)CC3)c2c1C | i | i | -5.5* | i | i | -118%* | i | -20%* | 34%* | i | i
Cc1ccc(Cl)cc1NC(=O)CCC(=O)O | i | i | i | i | i | . | . | . | . | . | .
CC(C)(C)C(=O)/C=c1\s/c(=C\c2ccc(-c3ccc([N+](=O)[O-])cc3)o2)c(=O)n1CC(=O)NC(N)=O | 21* | i | i | 62* | 57* | + | i | 348%* | i | i | 418%*
CCN1CCN(c2ccc(S(=O)(=O)N3CCCCC3)cc2NC(=O)COc2cc(C)ccc2Cl)CC1 | 25* | i | -5.7* | i | i | i | i | i | 54%* | i | i
N/C(Cc1cccc2ccccc12)=N\OC(=O)Cc1cccs1 | i | i | i | i | i | . | . | . | . | . | .
OC(CCN1CCCCC1)(c1ccccc1)c1ccccc1 | i | i | -7.1* | i | i | . | . | . | . | 74%* | . | TRPC4 spec 2=i;TRPC4 spec=17%*;HEK293 MPD ctr 2-1=-7.0%*;HEK293 MPD ctr-1=12%*
Cc1ccc(C2C(C#N)=C(N)Oc3cc(N)ccc32)cc1 (stereo unspecified) | i | i | i | i | 13* | i | i | i | i | i | i
COc1cc(/C=N/NC(=O)c2ccc(-c3ccccc3)cc2)cc(OC)c1OC | i | i | i | i | i | . | . | . | . | . | .
O=C(Cn1nnc(-c2cccs2)n1)NCCc1ccccc1 | i | i | i | i | i | . | . | . | . | . | .
CC/C(=N\NC(=O)CSc1ncccn1)c1ccc2c(c1)OCCO2 | i | i | i | i | i | . | . | . | . | . | .
COc1ccc(S(=O)(=O)N(CC(=O)NCc2ccco2)c2ccc(C)cc2)cc1OC | i | i | i | i | i | . | . | . | . | . | .
Nc1c2c(nc3ccccc13)N(c1ccccc1)CC2 | i | -6* | -8* | i | i | -130%* | i | -40%* | 85%* | 48%* | i
CN/C=C1\C(=O)C(C)(C)Oc2ccc3ccc(=O)oc3c21 | i | i | i | i | i | . | . | . | . | . | .
